The values that follow come from ChEMBL document CHEMBL3585337, “Selective inhibition of prolyl 4-hydroxylases by bipyridinedicarboxylates” (Bioorg Med Chem, 2015).

The source made the active and inactive calls. The calls are words filed in the database; no cut-off is given here. Some results are limits rather than exact numbers.

Sequence of Egl nine homolog 1 (Homo sapiens) (Q9GZT9 2-426 limits assumed): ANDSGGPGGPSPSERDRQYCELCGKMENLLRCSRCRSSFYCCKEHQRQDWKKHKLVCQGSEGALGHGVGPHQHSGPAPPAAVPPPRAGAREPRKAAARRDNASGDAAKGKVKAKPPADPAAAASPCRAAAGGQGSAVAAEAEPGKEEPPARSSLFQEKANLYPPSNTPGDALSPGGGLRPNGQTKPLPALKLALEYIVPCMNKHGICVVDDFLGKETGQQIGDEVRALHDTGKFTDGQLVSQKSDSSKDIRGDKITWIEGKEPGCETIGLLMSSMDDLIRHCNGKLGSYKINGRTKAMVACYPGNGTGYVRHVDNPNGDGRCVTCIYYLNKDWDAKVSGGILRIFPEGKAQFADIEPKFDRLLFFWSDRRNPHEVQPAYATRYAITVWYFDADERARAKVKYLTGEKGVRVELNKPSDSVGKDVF

Molecular target in one assay: not listed separately
Briefly: Inhibition of human collagen prolyl 4-hydroxylase.
Conditions: not given
For orientation: Ki means the dissociation constant of the complex between target and ligand, obtained from inhibition or displacement. In turn, `O=C(O)c1ccc(C(=O)O)nc1` [PYRIDINE-2,5-DICARBOXYLIC ACID] displayed a Ki of 0.8 µM.

System in the next assay: not listed separately
Briefly: Binding affinity to Fe(2) assessed as half maximal concentration required for binding 20 uM Fe(2) in pH 7.0 sodium phosphate buffer.
Conditions: not given
The essentials:
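Ligand at 3–500 µM in 10 mM sodium phosphate pH 7.0, started by adding freshly made FeSO4 (20 µM). Equilibrated 15 min, then absorbance read at complex λmax with the no-ligand blank subtracted. Absorbance plotted against log ligand, and Fe20-EC50 taken by sigmoidal non-linear regression. Triplicate; mean ± SE.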
Broadly, the EC50 is the concentration that produces a half-maximal response. Turning to `O=C(O)c1cccnc1-c1ncccc1C(=O)O`, the concentration for a half-maximal effect (EC50) result was “Not Active”.

As to `O=C(O)c1cccc(-c2cccc(C(=O)O)n2)n1`, the EC50 result is on record as “Not Active”.

Still in this assay, the particulars now being: read-out: EC50.
Take `O=C(O)c1ccc(-c2cccc(C(=O)O)n2)nc1`: the EC50 worked out at 27 µM.

Turning to `c1ccc(-c2ccccn2)nc1`, the concentration giving a half-maximal response (EC50) worked out at 43 µM.

For the compound `O=C(O)c1ccnc(-c2cccc(C(=O)O)n2)c1`, the EC50 was 26 µM.

For `O=C(O)c1ccc(-c2cc(C(=O)O)ccn2)nc1`, the EC50 was found to be 78 µM.

Regarding `O=C(O)c1ccc(-c2ccc(C(=O)O)cn2)nc1`, the EC50 worked out at 112 µM.

Turning to `O=C(O)c1ccnc(-c2cc(C(=O)O)ccn2)c1`, the concentration for a half-maximal effect (EC50) was determined as 38 µM.

System in the next assay: not listed separately
The assay can be described thus: Binding affinity to Fe(2) assessed as Fe(compound)2+/3 complex formation at 150 uM in Tris buffer at pH 7.8 at 30 degC.
Conditions: not given
The essentials:
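Assay buffer: 50 mM Tris-HCl pH 7.8, 1% w/v BSA, 100 µg/mL catalase, 2 mM sodium ascorbate, 100 µM AKG, 100 µM DTT, 50 µM FeSO4. Incubated at 30 °C with or without ligand (150 µM). Fe(ligand)3 2+ complex detected by UV–Vis spectrophotometry.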
Regarding `c1ccc(-c2ccccn2)nc1`, the outcome was Active.

On to `O=C(O)c1ccc(-c2cc(C(=O)O)ccn2)nc1`, for which the result was Active.

Regarding `O=C(O)c1ccc(-c2ccc(C(=O)O)cn2)nc1`, the outcome was Active.

In the case of `O=C(O)c1ccnc(-c2cc(C(=O)O)ccn2)c1`, the result was Active.

A further assay deals with T1, Prolyl 4-hydroxylase subunit alpha-1 (Homo sapiens, UniProt P13674). The assay can be described thus: Inhibition of human recombinant CP4H1 expressed in Escherichia coli Origami B(DE3) at 10 uM pre-incubated for 2 mins followed by alpha-ketoglutarate addition using dansylGlyProProGlyOEt substrate in Tris-HCl buffer at pH 7.8 at 30 degC by HPLC method.
T1 sequence (P13674 whole entry): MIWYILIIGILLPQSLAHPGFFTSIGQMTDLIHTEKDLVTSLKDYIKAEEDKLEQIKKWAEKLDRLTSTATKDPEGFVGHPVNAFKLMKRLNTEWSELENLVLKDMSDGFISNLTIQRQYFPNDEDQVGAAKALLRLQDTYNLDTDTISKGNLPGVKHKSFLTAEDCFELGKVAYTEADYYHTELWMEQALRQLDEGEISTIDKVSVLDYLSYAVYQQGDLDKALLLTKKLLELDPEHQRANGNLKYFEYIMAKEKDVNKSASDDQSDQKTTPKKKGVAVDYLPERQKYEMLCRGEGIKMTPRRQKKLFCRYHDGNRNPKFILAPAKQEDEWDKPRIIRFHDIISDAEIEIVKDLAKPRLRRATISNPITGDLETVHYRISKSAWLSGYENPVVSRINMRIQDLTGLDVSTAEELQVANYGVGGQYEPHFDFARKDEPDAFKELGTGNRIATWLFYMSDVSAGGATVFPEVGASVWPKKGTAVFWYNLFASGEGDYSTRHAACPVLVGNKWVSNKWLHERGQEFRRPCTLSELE
Conditions: not given
A word on the inhibition: it is the change of the read-out against control, counted positive when it falls. On to `O=C(O)c1ccc(C(=O)O)nc1` [PYRIDINE-2,5-DICARBOXYLIC ACID], for which the inhibition entry was “Active”.

As to `c1ccc(-c2ccccn2)nc1`, the inhibition entry was “inactive”.

For `O=C(O)c1ccc(-c2cc(C(=O)O)ccn2)nc1`, the inhibition is more than 90%.

For `O=C(O)c1ccnc(-c2cc(C(=O)O)ccn2)c1`, the inhibition entry was “Active”.

Another assay deals with T1, Prolyl 4-hydroxylase subunit alpha-1. The assay can be described thus: Inhibition of human recombinant CP4H1 expressed in Escherichia coli Origami B(DE3) pre-incubated for 2 mins followed by alpha-ketoglutarate addition using dansylGlyProProGlyOEt substrate in Tris-HCl buffer at pH 7.8 at 30 degC by HPLC method.
Conditions: not given
As a reminder, the IC50 is the concentration that gives 50% inhibition. For `O=C(O)c1ccc(C(=O)O)nc1` [PYRIDINE-2,5-DICARBOXYLIC ACID], the concentration for half-maximal inhibition (IC50) is 15 µM.

Turning to `O=C(O)c1ccc(-c2cc(C(=O)O)ccn2)nc1`, the IC50 came to 1.2 µM.

`O=C(O)c1ccc(-c2ccc(C(=O)O)cn2)nc1`: the IC50 is 0.84 µM.

A further assay shares this target. The assay can be described thus: Inhibition of human recombinant CP4H1 expressed in Escherichia coli Origami B(DE3) pre-incubated for 2 mins followed by alpha-ketoglutarate addition using dansylGlyProProGlyOEt substrate in Tris-HCl buffer at pH 7.8 at 30 degC by HPLC based Cheng-Prussoff equation method.
Conditions: not given
Turning to `O=C(O)c1ccc(C(=O)O)nc1` [PYRIDINE-2,5-DICARBOXYLIC ACID], the Ki stood at 2.6 µM.

In the case of `O=C(O)c1ccc(-c2cc(C(=O)O)ccn2)nc1`, the Ki stood at 0.2 µM.

On to `O=C(O)c1ccc(-c2ccc(C(=O)O)cn2)nc1`, for which the Ki is 0.14 µM.

A further assay concerns the target Egl nine homolog 1 (Homo sapiens) (UniProt Q9GZT9). Briefly: Inhibition of N-terminal hexa-histidine tagged human PHD2 (181 to 426 amino acids) at 10 uM pre-incubated for 2 mins followed by alpha-ketoglutarate addition using HIF1alpha peptide (556 to 574 amino acids) and 50 uM FeSO4 by RP-HPLC method.
Conditions: not given
The essentials: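 5 µM NHis6-PHD2(181–426) in Tris-HCl pH 7.8 with 50 µM HIF-1α(556–574) peptide, 1 mg/mL BSA, 0.3 mg/mL catalase, 2 mM ascorbate, 1 mM DTT. Started with 35 µM α-ketoglutarate, 10 min at 30 °C, quenched by 60 s boiling. Conversion by C18 HPLC at 218 nm, relative to no-inhibitor control; three independent experiments.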
Consider `O=C(O)c1cccc(-c2cccc(C(=O)O)n2)n1`, for which the inhibition entry is “inactive”.

In the case of `O=C(O)CNC(=O)C(=O)O`, the inhibition result is “Active”.

Regarding `O=C(O)c1ccnc(C(=O)O)c1`, the inhibition entry was “Active”.

`O=C(O)c1ccc(C(=O)O)nc1` [PYRIDINE-2,5-DICARBOXYLIC ACID]: the inhibition entry is “inactive”.

With `O=C(O)c1ccc(-c2cccc(C(=O)O)n2)nc1`, the inhibition result is “inactive”.

Turning to `O=C(O)c1ccnc(-c2cccc(C(=O)O)n2)c1`, the inhibition result was “inactive”.

Consider `O=C(O)c1ccc(-c2cc(C(=O)O)ccn2)nc1`, for which the inhibition entry is “Active”.

On to `O=C(O)c1ccc(-c2ccc(C(=O)O)cn2)nc1`, for which the inhibition entry was “inactive”.

As for `O=C(O)c1ccnc(-c2cc(C(=O)O)ccn2)c1`, the inhibition entry was “Active”.
